Type in all cases: functional
The test system of test [1] is Aphis craccivora. Nature of the test: Insecticidal activity against apterous adult stage of Aphis craccivora (cowpea aphid) in horsebean leaves assessed as mortality at 25 +/-1 degC treated for 5 secs measured after 24 hr by leaf-dip method. In short, it runs like this: (§1)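 Leaf-dip assay: horsebean leaves carrying 40-60 apterous adults were dipped in diluted compound, excess liquid was blotted off with filter paper, and they were held at 25 ± 1 °C, 50% RH. Controls were water containing Triton X-100. Mortality was scored 24 h after treatment, with three repetitions per treatment. Data were adjusted and subjected to probit analysis.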

The subject of test [2] is Mythimna separata. Nature of the test: Insecticidal activity against second instar larval stage of Mythimna separata (Oriental armyworm) in compound pretreated corn leaves assessed as mortality at 25 +/-1degC after 48 hr.
Test [3] relates to Mythimna separata. Nature of the test: Insecticidal activity against second instar larval stage of Mythimna separata (Oriental armyworm) in compound pretreated corn leaves assessed as mortality at 500 mg/l at 25 +/-1 degC after 48 hr.
In test [4] the test system is Aphis craccivora. Nature of the test: Insecticidal activity against apterous adult stage of Aphis craccivora (cowpea aphid) in horsebean leaves assessed as mortality at 500 mg/l at 25 +/-1 degC treated for 5 secs measured after 24 hr by leaf-dip method. In short, it runs like this:
as §1

Test [5] relates to Nilaparvata lugens. Nature of the test: Toxicity ratio of imidacloprid LC50 to compound LC50 for macropterous adult stage of imidaclopride-sensitive Nilaparvata lugens (brown planthopper) after 48 hr by microtopical application technique. In short, it runs like this: (§2)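 Toxic ratio is imidacloprid's baseline-toxicity LC50 divided by the compound's LC50. LC50 values come from topical application of acetone solutions (0.08 μL droplet, prothorax notum, CO2 anesthesia) to unmated macropterous females aged 2-3 days, about 30 per concentration, three repeats. Insects were reared on seedlings at 25 ± 1 °C, and values were derived by probit analysis.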

The subject of test [6] is Nilaparvata lugens. Nature of the test: Insecticidal activity against macropterous adult stage of imidaclopride-sensitive Nilaparvata lugens (brown planthopper) assessed as concentration required to induce mortality per pest at 25 +/-1 degC applied topically to the prothorax notum of insect prior to rearing on rice seedlings measured after 48 hr by microtopical application technique. In short, it runs like this: (§3)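 Microtopical application on unmated macropterous adult females aged 2-3 days. Compounds were serially diluted in acetone, and a 0.08 μL droplet was applied to the prothorax notum under CO2 anesthesia. About 30 insects were used per concentration, with three repeats; controls received acetone. Insects were then reared on soilless seedlings at 25 ± 1 °C, 16/8 h light/dark. LC50 (ng/pest) was obtained from probit regression lines.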

In test [7] the test system is Nilaparvata lugens. Nature of the test: Insecticidal activity against macropterous adult stage of imidaclopride-resistant Nilaparvata lugens (brown planthopper) assessed as concentration required to induce mortality per pest at 25 +/-1 degC applied topically to the prothorax notum of insect prior to rearing on rice seedlings measured after 48 hr by microtopical application technique. Summed up:
as §3

The test system of test [8] is Nilaparvata lugens. Nature of the test: Toxicity ratio of imidacloprid LC50 to compound LC50 for macropterous adult stage of imidaclopride-resistant Nilaparvata lugens (brown planthopper) after 48 hr by microtopical application technique. Summed up:
as §2

SMILES strings stand for the structures.

Results on 9 compounds are retold here after ChEMBL document CHEMBL3045003, “Divalent and oxabridged neonicotinoids constructed by dialdehydes and nitromethylene analogues of imidacloprid: design, synthesis, crystal structure, and insecticidal activities” (2010).

In the case of `O=[N+]([O-])/C=C1/NCCN1Cc1ccc(Cl)nc1`, the values for the LC50 in test [1] and in test [2] were 5.12 µM and 70.9 µM, respectively. Further, the mortality at 500 µg/mL in test [3] and in test [4] was 100% throughout.

With `O=[N+]([O-])C1=C2N(Cc3ccccc3)CCN2[C@@H]2CC[C@H]1O2`, the mortality at 500 µg/mL stood at 0% in test [3] and 13.6% in test [4].

Take `O=[N+]([O-])C1=C2N(Cc3ccc(Cl)cc3)CCN2[C@@H]2CC[C@H]1O2`: the mortality at 500 µg/mL in test [3] worked out at 0%; in test [4], 95.7%.

Consider `O=[N+]([O-])/C(=C1/NCCN1Cc1ccc(Cl)nc1)C(O)/C=C(\C1=NCCN1Cc1ccc(Cl)nc1)[N+](=O)[O-]` (configuration not stated), for which the LC50 in test [2] came to 195 µM. The values for the mortality at 500 µg/mL in test [3] and in test [4] were 100% and 78.1%, respectively.

For the compound `COC(/C=C(\C1=NCCN1Cc1ccc(Cl)nc1)[N+](=O)[O-])/C(=C1\NCCN1Cc1ccc(Cl)nc1)[N+](=O)[O-]` (configuration not stated), the mortality at 500 µg/mL worked out at 100% in test [3] and 97.7% in test [4].

For `O=[N+]([O-])/C(=C/C/C=C(\C1=NCCN1Cc1ccc(Cl)nc1)[N+](=O)[O-])C1=NCCN1Cc1ccc(Cl)nc1`, the LC50 turned out to be 9.51 µM in test [1] and 28 µM in test [2]. The mortality at 500 µg/mL in test [3] and in test [4] was 100% each time.

For `O=[N+]([O-])C1=C2N(Cc3ccc(Cl)nc3)CCN2[C@@H]2CC[C@H]1O2`, the RatioLC50 in test [5] came to 1.77; in test [8], 40.4. Further, the LC50 turned out to be 4.71 µM in test [1], 38.7 µM in test [2], 0.0742 ng in test [6] and 0.4925 ng in test [7]. Also, the mortality at 500 µg/mL in test [3] and in test [4] was 100% throughout.

With `O=[N+]([O-])C1=C2N(Cc3cnc(Cl)s3)CCN2[C@@H]2CC[C@H]1O2`, the LC50 in test [1] came out at 8.83 µM; in test [2], 49.6 µM. Moreover, the mortality at 500 µg/mL in test [3] and in test [4] was 100% throughout.

For `O=[N+]([O-])/N=C1\NCCN1Cc1ccc(Cl)nc1` [IMIDACLOPRID], the RatioLC50 in test [5] and in test [8] was 1 throughout. Moreover, the LC50 in test [1] stood at 35 µM; in test [2] it was 125 µM; in test [6] it was 0.1316 ng; in test [7], 22.1614 ng. The mortality at 500 µg/mL in test [3] and in test [4] was 100% throughout.

For orientation: mortality means the percentage killed.
